Results from ChEMBL document CHEMBL1155233, “Structure mechanism insights and the role of nitric oxide donation guide the development of oxadiazole-2-oxides as therapeutic agents against schistosomiasis” (J Med Chem, 2009).
Activity calls are given as the source filed them. No cut-off for these calls is given here.

Experiments:
[1] = Metabolic stability in human liver microsomes assessed as compound remaining over 60 mins in absence of NADPH; format: ADME, Microsome; conditions: read-out: Stability
Schistosoma mansoni [2] = experiment: Antischistosomal activity against Schistosoma mansoni assessed as parasite killing after 2 hrs; format: functional, organism-based
How it was run: (§1)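 Cultured ex vivo worms were exposed to 10 μM compound. Worm effects were scored by visual examination at time points over a 72 h time-course.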

[3] = Induction of nitric oxide release at 10 uM in presence of Schistosoma mansoni recombinant TGR and NADPH; format: functional
[4] = target: T1, Thioredoxin glutathione reductase (Schistosoma mansoni, UniProt Q962Y6); experiment: Inhibition of Schistosoma mansoni TGR
T1 sequence (Q962Y6 whole entry): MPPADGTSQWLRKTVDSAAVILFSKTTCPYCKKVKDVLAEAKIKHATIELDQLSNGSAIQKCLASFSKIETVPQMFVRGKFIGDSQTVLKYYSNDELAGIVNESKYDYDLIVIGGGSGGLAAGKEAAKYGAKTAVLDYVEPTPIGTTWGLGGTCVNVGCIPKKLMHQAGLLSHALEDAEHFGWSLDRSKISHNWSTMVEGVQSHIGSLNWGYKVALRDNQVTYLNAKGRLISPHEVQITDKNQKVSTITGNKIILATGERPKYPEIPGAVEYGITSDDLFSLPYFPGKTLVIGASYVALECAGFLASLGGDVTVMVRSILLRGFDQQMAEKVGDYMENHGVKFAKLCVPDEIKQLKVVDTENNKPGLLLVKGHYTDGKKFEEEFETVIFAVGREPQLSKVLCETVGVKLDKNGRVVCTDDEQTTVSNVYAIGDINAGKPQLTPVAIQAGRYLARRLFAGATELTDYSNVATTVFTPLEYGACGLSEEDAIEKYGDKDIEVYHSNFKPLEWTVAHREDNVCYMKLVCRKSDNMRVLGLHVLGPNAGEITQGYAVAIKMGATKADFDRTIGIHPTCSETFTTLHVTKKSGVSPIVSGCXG

Schistosoma mansoni [5] = experiment: Antischistosomal activity against Schistosoma mansoni assessed as induction of parasite mortality after 48 hrs; format: functional; parameters: concentration or dose not given beside the values; how it was run: as §1
[6] = target: T2, Glutathione reductase, mitochondrial (Homo sapiens, UniProt P00390); experiment: Inhibition of human recombinant GR after 15 mins in presence of NADPH
T2 sequence (P00390 whole entry): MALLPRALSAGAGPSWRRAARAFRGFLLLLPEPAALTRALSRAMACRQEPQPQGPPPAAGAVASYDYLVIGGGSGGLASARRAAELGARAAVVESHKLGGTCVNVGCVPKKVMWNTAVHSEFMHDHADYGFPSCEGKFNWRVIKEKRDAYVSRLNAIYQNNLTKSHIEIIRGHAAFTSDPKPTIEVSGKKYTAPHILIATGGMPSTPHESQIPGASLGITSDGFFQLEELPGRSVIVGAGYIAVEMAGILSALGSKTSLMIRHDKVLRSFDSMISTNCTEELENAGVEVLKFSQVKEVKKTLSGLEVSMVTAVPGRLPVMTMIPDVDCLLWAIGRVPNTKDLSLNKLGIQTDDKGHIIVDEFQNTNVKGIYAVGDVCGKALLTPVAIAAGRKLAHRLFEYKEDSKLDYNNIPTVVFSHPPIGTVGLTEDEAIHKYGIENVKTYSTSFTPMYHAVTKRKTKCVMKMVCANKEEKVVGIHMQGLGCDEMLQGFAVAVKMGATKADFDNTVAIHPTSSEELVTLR

Schistosoma mansoni [7] = experiment: Antischistosomal activity against Schistosoma mansoni assessed as induction of parasite mortality after 16 hrs; format: functional; parameters: concentration or dose not given beside the values; how it was run: as §1
[8] = target: T3, Thioredoxin reductase 1, cytoplasmic (Rattus norvegicus, UniProt O89049); experiment: Inhibition of rat recombinant TrxR1 after 10 mins
T3 sequence (O89049 whole entry): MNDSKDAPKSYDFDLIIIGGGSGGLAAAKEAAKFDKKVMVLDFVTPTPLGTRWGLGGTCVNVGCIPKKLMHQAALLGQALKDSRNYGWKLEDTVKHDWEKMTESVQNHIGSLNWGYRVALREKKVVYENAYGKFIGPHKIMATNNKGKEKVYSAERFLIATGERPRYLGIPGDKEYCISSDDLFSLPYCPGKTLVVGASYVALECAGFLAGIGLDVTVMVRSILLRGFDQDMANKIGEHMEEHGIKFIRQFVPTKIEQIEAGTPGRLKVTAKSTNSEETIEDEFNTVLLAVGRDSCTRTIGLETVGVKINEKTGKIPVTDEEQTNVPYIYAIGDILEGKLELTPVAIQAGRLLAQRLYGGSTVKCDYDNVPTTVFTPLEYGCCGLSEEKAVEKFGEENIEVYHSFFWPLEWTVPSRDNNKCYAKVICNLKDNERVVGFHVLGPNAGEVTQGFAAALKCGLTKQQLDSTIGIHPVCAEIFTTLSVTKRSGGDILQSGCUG

Schistosoma mansoni [9] = experiment: Antischistosomal activity against Schistosoma mansoni assessed as induction of parasite mortality after 8 hrs; format: functional; parameters: concentration or dose not given beside the values; how it was run: as §1
Schistosoma mansoni [10] = experiment: Antischistosomal activity against Schistosoma mansoni assessed as induction of parasite mortality after 24 hrs; format: functional; parameters: concentration or dose not given beside the values; how it was run: as §1
Schistosoma mansoni [11] = experiment: Antischistosomal activity against Schistosoma mansoni assessed as induction of parasite mortality after 72 hrs; format: functional; parameters: concentration or dose not given beside the values; how it was run: as §1
[12] = Induction of nitric oxide release at 10 uM in presence of cysteine; format: physicochemical
Schistosoma mansoni [13] = experiment: Antischistosomal activity against Schistosoma mansoni assessed as parasite killing after 4 hrs; format: functional; how it was run: as §1
[14] = Induction of nitric oxide release at 10 uM in presence of Schistosoma mansoni recombinant TGR; format: functional
Schistosoma mansoni [15] = experiment: Antischistosomal activity against Schistosoma mansoni assessed as induction of parasite sluggish movement after 16 hrs; format: functional, organism-based; how it was run: as §1
[16] = Reactivity with cysteine at 0.1 mM in 0.1M phosphate buffer assessed as amount of compound unreacted by HPLC

SMILES | remaining at 1 h [1] | Activity (Schistosoma mansoni [2]) | Activity [3] | IC50 [4] | Activity (Schistosoma mansoni [5]) | IC50 [6] | Activity (Schistosoma mansoni [7]) | IC50 [8] | Activity (Schistosoma mansoni [9]) | Activity (Schistosoma mansoni [10]) | Activity (Schistosoma mansoni [11]) | Activity [12] | Activity (Schistosoma mansoni [13]) | Activity [14] | Activity (Schistosoma mansoni [15]) | Activity [16]
N#Cc1c(-c2csc(-c3no[n+]([O-])c3C#N)c2)no[n+]1[O-] | 52% | inactive | – | – | – | – | – | – | – | – | – | – | – | – | – | –
O=C(O)c1c(-c2ccccc2)no[n+]1[O-] | – | inactive | 7% | 0.63 µM | inactive | > 50 µM | inactive | > 400 µM | inactive | inactive | inactive | 10% | inactive | 2% | – | –
N#Cc1nonc1-c1ccccc1 | – | – | 3% | – | – | – | – | – | – | – | – | 7% | – | < 1% | – | –
COc1cccc(-c2no[n+]([O-])c2C#N)c1 | – | inactive | 9% | – | 12% | > 50 µM | inactive | > 400 µM | inactive | 7% | 20% | 52% | inactive | 2% | – | –
COc1ccccc1-c1no[n+]([O-])c1C#N | – | inactive | – | – | 50% | – | 11% | – | – | 40% | 60% | – | inactive | – | – | –
COc1ccc(-c2no[n+]([O-])c2C#N)cc1 | – | inactive | 10% | – | 60% | > 50 µM | 10% | > 400 µM | inactive | 29% | 100% | 55% | inactive | 2% | – | –
N#Cc1c(-c2cccc(Br)c2)no[n+]1[O-] | – | inactive | 19% | – | 100% | > 50 µM | 39% | 150 µM | 20% | 100% | 100% | 70% | inactive | 2% | – | –
N#Cc1c(-c2ccc(C(F)(F)F)cc2)no[n+]1[O-] | – | inactive | 22% | – | 80% | 45.3 µM | 20% | < 12.5 µM | 12% | 64% | 100% | 80% | inactive | 2% | – | –
NC(=O)c1c(-c2ccccc2)no[n+]1[O-] | – | inactive | – | 17.8 µM | 100% | > 50 µM | 27% | > 400 µM | 12% | 60% | 100% | – | inactive | – | – | –
N#Cc1c(-c2cccc([N+](=O)[O-])c2)no[n+]1[O-] | – | inactive | 16% | – | 15% | > 50 µM | – | 150 µM | inactive | 10% | 21% | 72% | inactive | 2% | Active | –
Cc1ccc(-c2no[n+]([O-])c2C#N)cc1 | – | inactive | 15% | – | 55% | > 50 µM | 15% | > 400 µM | inactive | 50% | 70% | 58% | inactive | 1% | – | –
N#Cc1c(-c2ccco2)no[n+]1[O-] | – | inactive | 16% | 2.8 µM | 100% | > 50 µM | 40% | 350 µM | 10% | 70% | 100% | 60% | inactive | 2% | – | –
N#Cc1c(-c2ccc(Cl)cc2)no[n+]1[O-] | – | inactive | 16% | – | 60% | > 50 µM | – | > 400 µM | inactive | 42% | 100% | 61% | inactive | 2% | Active | –
N#Cc1c(-c2cccc(C(F)(F)F)c2)no[n+]1[O-] | – | inactive | 20% | – | 100% | > 50 µM | 25% | 250 µM | 7% | 54% | 100% | 78% | inactive | 2% | – | –
N#Cc1c(-c2cccc(O)c2)no[n+]1[O-] | – | inactive | – | – | inactive | – | inactive | – | – | inactive | inactive | – | inactive | – | – | –
COc1cc(-c2no[n+]([O-])c2C#N)cc(OC)c1OC | – | inactive | 8% | – | 70% | > 50 µM | – | 150 µM | 7% | 40% | 75% | 20% | inactive | < 1% | Active | –
O=C(c1cccs1)c1no[n+]([O-])c1C(=O)c1cccs1 | – | inactive | – | 0.04 µM | inactive | – | inactive | – | inactive | inactive | inactive | – | inactive | – | – | Active
[O-][n+]1onc(-c2ccccc2)c1CO | – | – | – | – | – | > 50 µM | – | > 400 µM | – | – | – | – | – | – | – | –
N#Cc1c(-c2ccc(F)cc2)no[n+]1[O-] | – | inactive | 13% | – | 100% | > 50 µM | 15% | 300 µM | 5% | 72% | 100% | 50% | inactive | < 1% | – | –
N#Cc1c(C(=O)c2cccs2)no[n+]1[O-] | – | inactive | – | 0.063 µM | inactive | – | inactive | – | inactive | inactive | inactive | – | inactive | – | – | Active
N#Cc1no[n+]([O-])c1-c1ccccc1 | – | – | 5% | – | – | – | – | – | – | – | – | 10% | – | < 1% | – | Active
